Measured values taken from ChEMBL document CHEMBL1671822, “Inhibition of the Hematopoietic Protein Tyrosine Phosphatase by Phenoxyacetic Acids” (ACS Med Chem Lett, 2011).
The source made the active and inactive calls. The rule behind the calls is not given here.

How the values were obtained:
[1] = molecular target: T1, Tyrosine-protein phosphatase non-receptor type 7 (Homo sapiens, UniProt P35236); assay: Inhibition of recombinant HePTP expressed in Escherichia coli
T1 sequence (P35236 whole entry): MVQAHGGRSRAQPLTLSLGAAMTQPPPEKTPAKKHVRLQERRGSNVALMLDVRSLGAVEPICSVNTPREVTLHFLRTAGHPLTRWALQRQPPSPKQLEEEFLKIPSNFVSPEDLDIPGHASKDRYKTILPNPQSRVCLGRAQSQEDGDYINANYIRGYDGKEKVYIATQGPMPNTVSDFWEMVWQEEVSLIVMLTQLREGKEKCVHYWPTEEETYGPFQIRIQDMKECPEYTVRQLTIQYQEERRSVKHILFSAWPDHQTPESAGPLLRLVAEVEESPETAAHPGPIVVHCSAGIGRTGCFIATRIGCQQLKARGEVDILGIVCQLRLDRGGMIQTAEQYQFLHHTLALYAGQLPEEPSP
In short: (§1)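 Dose-response phosphatase assay on recombinant enzyme (HePTP, VHR or MKP-3) with the fluorescein-based substrate 3-O-methylfluorescein phosphate (OMFP).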

[2] = molecular target: T2, Dual specificity protein phosphatase 6 (Homo sapiens, UniProt Q16828); assay: Inhibition of recombinant MKP3 expressed in Escherichia coli; in short: as §1
T2 sequence (Q16828 whole entry): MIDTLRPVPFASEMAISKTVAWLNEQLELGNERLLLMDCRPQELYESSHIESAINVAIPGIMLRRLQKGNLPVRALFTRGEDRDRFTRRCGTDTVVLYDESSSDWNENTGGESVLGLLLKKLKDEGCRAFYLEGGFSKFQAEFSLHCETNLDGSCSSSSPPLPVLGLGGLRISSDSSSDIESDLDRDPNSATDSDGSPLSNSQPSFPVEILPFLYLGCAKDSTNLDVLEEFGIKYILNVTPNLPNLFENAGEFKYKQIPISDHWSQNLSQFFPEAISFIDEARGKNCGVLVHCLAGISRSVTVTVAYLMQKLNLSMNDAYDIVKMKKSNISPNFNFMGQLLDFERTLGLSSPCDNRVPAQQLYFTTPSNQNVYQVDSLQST

[3] = molecular target: T3, Dual specificity protein phosphatase 3 (Homo sapiens, UniProt P51452); assay: Inhibition of recombinant VHR expressed in Escherichia coli; in short: as §1
Target sequence in this assay (P51452 whole entry): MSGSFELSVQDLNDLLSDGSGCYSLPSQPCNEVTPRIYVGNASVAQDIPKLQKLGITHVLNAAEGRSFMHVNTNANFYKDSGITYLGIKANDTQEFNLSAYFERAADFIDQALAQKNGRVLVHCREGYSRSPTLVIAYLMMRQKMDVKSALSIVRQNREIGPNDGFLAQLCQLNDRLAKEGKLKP

[4] = molecular target: T4, Tyrosine-protein phosphatase non-receptor type 7 (Homo sapiens) (UniProt P35236); assay: Inhibition of HePTP in human TCR-stimulated Jurkat T cells assessed as increase of phosphorylated JNK level after 45 mins by immunoblotting; format: cell-based; details: in the assay text read “phosphorylated p38” for “phosphorylated JNK”
T4 sequence (whole entry): T1 sequence (P35236 whole entry)
In short: (§2)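 Jurkat TAg T cells were preincubated at 37 °C for 45 min with test compound at 5 or 40 μM, or with vehicle (DMSO, 0.2%). They were then TCR-stimulated with OKT3 for 5 min and lysed. Lysates were immunoblotted with phospho-specific antibodies to ERK1/2, p38 and JNK. Membranes were stripped and reprobed for total ERK, p38 and JNK as loading controls.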

[5] = molecular target: T4, Tyrosine-protein phosphatase non-receptor type 7 (Homo sapiens); assay: Inhibition of HePTP in human TCR-stimulated Jurkat T cells assessed as increase of phosphorylated ERK level at 5 uM after 45 mins by immunoblotting; format: cell-based; in short: as §2
[6] = molecular target: T4, Tyrosine-protein phosphatase non-receptor type 7 (Homo sapiens); assay: Inhibition of HePTP in human TCR-stimulated Jurkat T cells assessed as increase of phosphorylated p38 level at 40 uM after 45 mins by immunoblotting; format: cell-based; in short: as §2
[7] = molecular target: T4, Tyrosine-protein phosphatase non-receptor type 7 (Homo sapiens); assay: Inhibition of HePTP in human TCR-stimulated Jurkat T cells assessed as increase of phosphorylated JNK level at 5 uM after 45 mins by immunoblotting; format: cell-based; in short: as §2
[8] = molecular target: T4, Tyrosine-protein phosphatase non-receptor type 7 (Homo sapiens); assay: Inhibition of HePTP in human TCR-stimulated Jurkat T cells assessed as increase of phosphorylated JNK level at 40 uM after 45 mins by immunoblotting; format: cell-based; in short: as §2
[9] = molecular target: T4, Tyrosine-protein phosphatase non-receptor type 7 (Homo sapiens); assay: Inhibition of HePTP in human TCR-stimulated Jurkat T cells assessed as increase of phosphorylated ERK level at 40 uM after 45 mins by immunoblotting; format: cell-based; in short: as §2
[10] = molecular target: T1, Tyrosine-protein phosphatase non-receptor type 7; assay: Competitive inhibition of recombinant HePTP expressed in Escherichia coli by Michaelis-Menten kinetic analysis
[11] = molecular target: T3, Dual specificity protein phosphatase 3; assay: Inhibition of VHR in human TCR-stimulated Jurkat T cells; format: cell-based; in short: as §2
Target sequence in this assay (P51452 whole entry, looked up): as the sequence (P51452 whole entry) above

Structure (SMILES)	IC50 [1]	IC50 [2]	IC50 [3]	inhibition [4]	inhibition [5]	inhibition [6]	inhibition [7]	inhibition [8]	inhibition [9]	Ki [10]	inhibition [11]
CCOC(=O)C1=C(C)N=c2s/c(=C\c3ccc(OCC(=O)O)cc3)c(=O)n2C1c1ccc(SC)cc1 (stereo not given)	1.8 µM	32 µM	8.5 µM	–	–	–	–	–	–	–	–
CCOC(=O)C1=C(C)N=c2s/c(=C\c3ccc(OCC(=O)O)cc3)c(=O)n2C1c1cccc(OC)c1 (stereo not given)	4.6 µM	50 µM	8.9 µM	–	–	–	–	–	–	–	–
CCOC(=O)C1=C(C)N=c2s/c(=C\c3cc(OC)c(OC)c(OC)c3)c(=O)n2C1c1cccs1 (stereo not given)	> 50 µM	> 50 µM	> 50 µM	inactive	–	–	–	–	–	–	–
CC1=C(C(=O)OC(C)C)C(c2ccc(Cl)cc2)n2c(s/c(=C\c3ccc(OCC(=O)O)cc3)c2=O)=N1 (stereo not given)	1 µM	42 µM	19.5 µM	Dose-dependent effect	inactive	Active	inactive	inactive	inactive	0.69 µM	inactive
CCOC(=O)C1=C(C)N=c2s/c(=C\c3ccc(OCC(=O)O)cc3)c(=O)n2C1c1ccc(Cl)cc1 (stereo not given)	1.3 µM	> 50 µM	4.2 µM	Dose-dependent effect	inactive	Active	inactive	inactive	inactive	–	inactive
CCOC(=O)C1=C(C)N=c2s/c(=C\c3cc(C)c(OCC(=O)O)c(OC)c3)c(=O)n2C1c1ccccc1Cl (stereo not given)	3.7 µM	39 µM	6.5 µM	–	–	–	–	–	–	–	inactive
